Data taken from paper PMC2606940 (The Journal of General Physiology, 2009).
Positions count from the first letter of the chain named. Where two headings read alike, the source gives them in different places.

Legend:
[1] = biological target: T1, CLC-0 E166A mutant (Torpedo marmorata, UniProt P21564, C212S/E166A); type: cell-based; conditions: for IC50: read-out: Apparent affinity (K1/2)
T1 sequence (P21564 1-805 E166A/C212S): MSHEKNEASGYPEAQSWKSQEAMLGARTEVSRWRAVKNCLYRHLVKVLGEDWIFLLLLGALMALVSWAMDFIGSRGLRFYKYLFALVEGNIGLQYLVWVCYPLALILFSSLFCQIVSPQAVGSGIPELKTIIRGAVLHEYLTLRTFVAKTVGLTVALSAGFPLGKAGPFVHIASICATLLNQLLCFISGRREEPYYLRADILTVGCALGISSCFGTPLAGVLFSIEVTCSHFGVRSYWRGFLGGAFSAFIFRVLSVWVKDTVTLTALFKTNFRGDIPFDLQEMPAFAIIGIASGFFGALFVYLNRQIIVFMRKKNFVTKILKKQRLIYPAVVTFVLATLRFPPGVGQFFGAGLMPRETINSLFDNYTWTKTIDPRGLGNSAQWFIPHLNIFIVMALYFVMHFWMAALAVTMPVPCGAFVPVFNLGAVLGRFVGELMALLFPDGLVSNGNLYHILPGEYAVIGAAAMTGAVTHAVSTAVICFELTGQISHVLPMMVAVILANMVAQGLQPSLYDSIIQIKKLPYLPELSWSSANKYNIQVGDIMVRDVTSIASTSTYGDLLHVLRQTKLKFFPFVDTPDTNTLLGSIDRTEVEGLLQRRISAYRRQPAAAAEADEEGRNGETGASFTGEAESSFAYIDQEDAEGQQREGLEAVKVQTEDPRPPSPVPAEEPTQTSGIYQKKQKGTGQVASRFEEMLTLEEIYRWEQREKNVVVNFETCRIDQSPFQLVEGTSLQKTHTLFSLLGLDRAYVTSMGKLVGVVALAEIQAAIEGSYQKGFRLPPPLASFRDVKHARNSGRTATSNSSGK
Summary of the method: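 HEK293 cells expressed C212S-background CLC-0 mutants and were recorded 1–3 d post-transfection as inside-out patches in symmetrical 130 mM NaCl, 10 mM HEPES, pH 7.4. CPA, fatty acids or alkyl sulfates flowed continuously on the cytoplasmic side. C10–C12 compounds were diluted into bath solution from 10 mM DMSO stocks. Test steps ran from +80 to −160 mV after a +80 mV prepulse. Steady-state current was normalized to the mean of pre- and post-blocker controls, and a Langmuir K1/2 was taken at each voltage from ~4–6 patches.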

[2] = biological target: T2, CLC-0 E166S mutant (Torpedo marmorata, UniProt P21564, C212S/E166S); type: cell-based; conditions: read-out: Apparent affinity (K1/2)
T2 sequence (P21564 1-805 E166S/C212S): T1 sequence (P21564 1-805 E166A/C212S) with A166S
Summary of the method: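 CLC-0 mutants (C212S background) were lipofectamine-transfected into HEK293 cells and recorded 1–3 d later from inside-out patches. Pipette and bath contained 130 mM NaCl, 5 MgCl2, 10 HEPES and 1 EGTA (pH 7.4). Test compound was perfused onto the cytoplasmic side. A +80 mV prepulse preceded steps to steady state. The last-10-ms current was normalized to bracketing blocker-free controls and fitted to a Langmuir function for K1/2.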

K1/2 (range in words) ([1]; −140 mV (Fig. 10 C)) | Structure (SMILES) | block of current ([1]; 10 μM) | inhibition of current ([1]; 300 μM CPA, −160 mV) | IC50 ([1]; −40 mV) | IC50 ([1]; −60 mV) | IC50 ([1]; −80 mV) | IC50 ([1]; −100 mV) | IC50 ([1]; −120 mV) | IC50 ([1]; −140 mV) | IC50 ([1]; −160 mV) | saturated value of 1/τ of current inhibition ([1]; voltage step +80 to −160 mV) | IC50 ([2]; −40 mV) | IC50 ([2]; −60 mV) | IC50 ([2]; −80 mV) | IC50 ([2]; −100 mV) | IC50 ([2]; −120 mV) | IC50 ([2]; −140 mV) | IC50 ([2]; −160 mV)
– | O=C(O)COc1ccc(Cl)cc1 [CPA, p-chlorophenoxy acetate] | ~50% | ~95% | 337 ± 19 µM | 162 ± 9 µM | 82 ± 4 µM | 46 ± 2 µM | 25 ± 2 µM | 15 ± 1 µM | 10 ± 1 µM | 1561 s⁻¹ | 641 ± 36 µM | 342 ± 15 µM | 179 ± 7 µM | 104 ± 4 µM | 58 ± 3 µM | 35 ± 2 µM | 21 ± 1 µM
low μM range | CCCCCCCC(=O)O [octanoate] | – | – | 64.3 ± 3.7 µM | 29.7 ± 1.4 µM | 15.7 ± 0.7 µM | 8.2 ± 0.2 µM | 4.7 ± 0.2 µM | 2.8 ± 0.2 µM | 1.9 ± 0.1 µM | – | 855 ± 37 µM | 403 ± 22 µM | 198 ± 11 µM | 100 ± 9 µM | 50 ± 3 µM | 26 ± 3 µM | 16 ± 2 µM
